The full list was thinned out, with hits kept by preference.
p-CIP stab down: p/CIP protein destabilization. Q05BA5. F442A p/CIP-EGFP cells, EGFP fluorescence, 16 h. decrease of EGFP signal, % at 10 µM. 0.01% of 290,000 active;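 active means EGFP signal decrease of at least 30% at 10 µM or well 3 SD below plate mean, unless failing retest; inactive means the rest, including hits failing retest or dose response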
CHOP inh: inhibitors of CHOP induction in ER stress response | CHO-K1 CHOP-promoter luciferase, tunicamycin-induced, 15-18 h | inhibition, % at 10 µM | 3.8% of 220,000 active | AID 2732;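 active means compounds that reduced the stress-induced luciferase reporter signal by more than about 70% of percent inhibition, limit read from the data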;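 further: 0% = tunicamycin plus vehicle and 100% = wells without tunicamycin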
UPR XBP1 act: adaptive UPR (XBP1) activation; 0.33% of 330,000 active; activation, % at 20 µM; CHO-XBP1 luciferase reporter, IRE1-XBP1 UPR activation, luminescence; percent of tunicamycin response, DMSO as zero; AID 463104;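 active means versus positive control, 20 µM dose yields 30% or more activation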;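 further: 100% = tunicamycin at 10 µg/mL and 0% = DMSO only wells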
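Assay system: CHO-XBP1 luciferase reporter cells; Schedule: 6 h treatment, 37 °C; Detection: glow luminescence from Steady-Glo reagent; Benchmarks: high control tunicamycin 10 µg/mL final, low control DMSO vehicle only.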
CHOP UPR activ: apoptotic UPR (CHOP) activation | CHO-CHOP luciferase reporter, luminescence; percent of tunicamycin response over DMSO baseline | activation, % at 10 µM | 0.34% of 330,000 active | AID 449763;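 active means at 10 µM dose, activation of 40% or more, normalized to positive control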;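 further: 100% = tunicamycin at 10 µg/mL and 0% = DMSO alone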
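System: CHO CHOP reporter cells. Amount: 500 cells per well. Buffer or medium: F12 medium, 10% FBS. Compound dosing: one dose, 10 µM in 0.5% DMSO. Incubation: 6 h compound exposure at 37 °C after overnight seeding. Technique: Steady-Glo luciferase luminescence. Benchmarks: tunicamycin and DMSO controls.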
B2AR ag: agonists of human beta-2 adrenergic receptor inducing internalization | P07550 | Am2.2-beta2AR cells, FAP receptor internalization, flow cytometry | response, % (test concentration not listed) | 0.43% of 340,000 active | AID 504454;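 active means response above a set limit, near 3 SD of response in nonfluorescent compounds, cut at about 42% in these data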
Target sequence (P07550 whole entry, looked up): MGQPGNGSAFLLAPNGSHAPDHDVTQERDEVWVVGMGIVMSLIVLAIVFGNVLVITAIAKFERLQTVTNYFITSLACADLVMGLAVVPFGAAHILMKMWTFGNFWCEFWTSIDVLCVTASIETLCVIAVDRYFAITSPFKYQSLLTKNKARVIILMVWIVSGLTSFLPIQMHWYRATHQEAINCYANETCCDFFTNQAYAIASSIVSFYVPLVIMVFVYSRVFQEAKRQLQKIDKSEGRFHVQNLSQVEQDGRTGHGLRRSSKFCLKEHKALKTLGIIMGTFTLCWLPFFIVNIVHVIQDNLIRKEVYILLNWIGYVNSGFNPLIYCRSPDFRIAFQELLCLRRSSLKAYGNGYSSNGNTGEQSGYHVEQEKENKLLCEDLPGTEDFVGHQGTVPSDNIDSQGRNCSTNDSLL
Dynein transport: dynein cargo transport inhibition; 3617.4 mouse cells, GR-EGFP nuclear translocation imaging; test concentration mostly 20 µM; stimulated with dexamethasone, 1 µM; hits give low values; z-score, hits read low; AID 1381; 0.47% of 220,000 active;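 active means plate z-score of nuclear minus cytoplasmic receptor signal below a set negative limit, without overly bright fluorescence or cell loss, cut at about -3.5 in these data, passing the limit was not always enough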;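 further: z-score of nuclear minus cytoplasmic ring GR-EGFP intensity difference per well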
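Medium: Induction medium lacking tetracycline, stripped serum | Probe or stimulus: 1.0 µM final dexamethasone stimulus | Schedule: 48 h induction, then 1 h compound, then 30 min agonist, 37 °C | Signal: Automated 10x imaging of fixed Hoechst-stained cells | Evaluation: Per-cell GR-EGFP intensity, nucleus versus surrounding cytoplasmic ring, well-averaged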
Dynein confirm: dynein cargo transport inhibition, confirmation; calls only at 20 µM; shares compounds with Dynein transport; 69% of 1,000 active; AID 463116; 3617.4 GR-EGFP nuclear translocation imaging, dexamethasone-induced;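 active means inhibition of receptor movement into the nucleus at or above a set limit in both runs, with normal cell brightness and cell count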;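 further: dexamethasone at 1 µM final in well for 30 min; nuclear minus cytoplasmic GR-EGFP mean intensity difference in channel 2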
CHOP inh conf: confirmation of CHOP induction inhibitors. shares compounds with CHOP inh. CHO-CHOP promoter luciferase reporter, tunicamycin-induced, luminescence. 45% of 2,100 active. AID 504437. inhibition, % at 10 µM;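 active means mean of three repeat readings of reporter signal inhibition above a set limit, cut at about 70% in these data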;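 further: 0% = tunicamycin plus vehicle and 100% = wells lacking tunicamycin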
* hit, by the source's call.

Results for Cc1cc(/C=N/Nc2ccc([N+](=O)[O-])cn2)c(C)n1-c1ccc(C(=O)O)cc1 ?
p-CIP stab down: -16.0; CHOP inh: 3.1; UPR XBP1 act: 1.2; CHOP UPR activ: 2.5; B2AR ag: -41.0; Dynein transport: -0.457

How did CCC(=O)Nc1cc(-c2nn(C)c(=O)c3ccccc23)ccc1OC do in these assays?
p-CIP stab down: 3.3; CHOP inh: -9.3; UPR XBP1 act: 1.4; CHOP UPR activ: 0.0; B2AR ag: 5.9; Dynein transport: -0.559

Results for C#CC(=O)N(c1cc(OC)ccc1OC)C(C(=O)NC1CCCC1)c1cccs1 (stereo unspecified) ?
p-CIP stab down: -22.4; CHOP inh: 108.5*; UPR XBP1 act: -9.3; CHOP UPR activ: -9.5; B2AR ag: 39.8; Dynein transport: -5.06*; Dynein confirm: active; CHOP inh conf: 110.8*

How did O=C(CCl)c1ccc2c(c1)CCN2C(=O)C1CCCCC1 do in these assays?
p-CIP stab down: -9.6; CHOP inh: 109.4*; UPR XBP1 act: -7.8; CHOP UPR activ: -7.0; B2AR ag: 22.1; Dynein transport: -5.68*; Dynein confirm: active; CHOP inh conf: 18.7

Results for COc1ccc(CCNC(=O)C2CC(c3cc(C(F)(F)F)cc(C(F)(F)F)c3)=NO2)cc1 (stereo unspecified) ?
p-CIP stab down: -1.9; CHOP inh: 33.2; UPR XBP1 act: -0.6; CHOP UPR activ: -0.9; B2AR ag: -3.2; Dynein transport: 0.756

How did COc1ccc(NC(=O)c2ccco2)cc1NC(=O)c1ccco1 do in these assays?
p-CIP stab down: -7.5; CHOP inh: 8.3; UPR XBP1 act: 2.1; CHOP UPR activ: 1.0; B2AR ag: -13.8; Dynein transport: -0.513

Results for COC(=O)COc1ccc(S(=O)(=O)N2CCc3ccccc3C2)cc1C ?
p-CIP stab down: -3.8; CHOP inh: -8.9; UPR XBP1 act: -2.1; CHOP UPR activ: -0.4; B2AR ag: 5.5; Dynein transport: -0.522

What do the screens show for `CC1=CC(=O)C=C(C)C1=NOS(=O)(=O)c1ccccc1`?
p-CIP stab down: 8.9; B2AR ag: 32.9; Dynein transport: -5*; Dynein confirm: active; CHOP inh conf: 73.5*

What do the screens show for `CS(=O)(=O)NNC(=O)CN1C(=O)C2C3C=CC(C3)C2C1=O` (stereo unspecified)?
p-CIP stab down: -5.1; CHOP inh: 8.4; UPR XBP1 act: -2.4; CHOP UPR activ: -1.6; B2AR ag: 3.1; Dynein transport: -0.97

Results for COc1ccc(OC)c(CCNC(=O)Cn2sc3nc(C)cc(C)c3c2=O)c1 ?
p-CIP stab down: -2.3; CHOP inh: 98.5*; UPR XBP1 act: -4.5; CHOP UPR activ: 6.1; Dynein transport: -4.13*; Dynein confirm: active; CHOP inh conf: -2.2

How did Cc1ccc(OCC(=O)N2CC(C)OC(C)C2)c([N+](=O)[O-])n1 (stereo unspecified) do in these assays?
p-CIP stab down: 5.3; CHOP inh: -3.0; UPR XBP1 act: 1.7; CHOP UPR activ: -1.5; B2AR ag: -6.7; Dynein transport: -0.312

What do the screens show for `OCCC1CN(Cc2cccc(-n3cccn3)c2)CCN1Cc1ccccc1` (stereo unspecified)?
p-CIP stab down: -10.9; CHOP inh: 17.5; UPR XBP1 act: 1.3; CHOP UPR activ: 2.0; B2AR ag: -11.3; Dynein transport: 0.791

What do the screens show for `COC(=O)CS(=O)(=O)c1nnc([C@H](Cc2ccccc2)NC(=O)OC(C)(C)C)o1`?
p-CIP stab down: -11.9; CHOP inh: 111.1*; UPR XBP1 act: -11.2; CHOP UPR activ: -10.4; B2AR ag: 15.6; Dynein transport: -3.88*; Dynein confirm: active; CHOP inh conf: 94.1*

How did COc1ccc(C(C(=O)NC2CCCCC2)N(C(=O)CCl)c2cccc(Cl)c2)cc1 (stereo unspecified) do in these assays?
p-CIP stab down: -2.5; CHOP inh: 105.8*; B2AR ag: 42.5*; Dynein transport: -3.86*; Dynein confirm: active; CHOP inh conf: 104.3*

Results for Cc1ccccc1-c1ccccc1CN1[C@@H](C(C)C)COCCS1(=O)=O ?
UPR XBP1 act: 3.2; CHOP UPR activ: 1.1; B2AR ag: 8.6

How did NC(N)=NC(=S)Nc1ccc(Cl)cc1 do in these assays?
p-CIP stab down: 1.9; CHOP inh: -17.2; B2AR ag: 7.7; Dynein transport: 0.393

Results for Cc1ccc(NC(=O)CCl)cc1S(=O)(=O)N1CCCCCC1 ?
p-CIP stab down: -16.6; CHOP inh: 107.9*; UPR XBP1 act: -4.4; CHOP UPR activ: 34.4; B2AR ag: -5.1; Dynein transport: -4.14*; Dynein confirm: active; CHOP inh conf: 134.3*

How did COc1ccc(NC(=O)/C(Cl)=C(/Cl)S(=O)(=O)Cc2ccc(C)cc2)cn1 do in these assays?
p-CIP stab down: -2.7; B2AR ag: 61.8*; Dynein transport: -5.02*; Dynein confirm: inactive; CHOP inh conf: 118.1*

Results for CC(C)NC(=O)N(C)C[C@H]1Oc2ccc(NC(=O)Nc3ccccc3)cc2C(=O)N([C@@H](C)CO)C[C@@H]1C ?
UPR XBP1 act: -2.1; CHOP UPR activ: -0.4; B2AR ag: -2.8

How did CC(C)(C)n1nc2c(c1NC(=O)c1ccccc1C(F)(F)F)CS(=O)(=O)C2 do in these assays?
p-CIP stab down: 1.2; UPR XBP1 act: -1.1; CHOP UPR activ: -0.5; B2AR ag: -1.6

How did COc1ccc(-c2cc(C(F)(F)F)nc(S(=O)(=O)CCCC(=O)Nc3cc(C)on3)n2)cc1OC do in these assays?
p-CIP stab down: -13.4; CHOP inh: 105.8*; B2AR ag: 36.1; Dynein transport: -4.97*; Dynein confirm: active; CHOP inh conf: -140.3

What do the screens show for `O=[N+]([O-])c1c(NCCCO)cc(Sc2nc3ccccc3s2)c2nonc12`?
p-CIP stab down: -5.0; CHOP inh: 109.4*; UPR XBP1 act: -7.3; CHOP UPR activ: -9.1; B2AR ag: 96.1*; Dynein transport: -4.13*; Dynein confirm: active; CHOP inh conf: 71.4*

What do the screens show for `Cc1nc(COC(=O)c2cc(O)c3ccccc3c2O)cs1`?
p-CIP stab down: -29.3; CHOP inh: 103.8*; B2AR ag: 2.4; Dynein transport: -3.61*; Dynein confirm: inactive; CHOP inh conf: 119.7*

Results for O=C(CCl)N(c1ccc(Cl)cc1)c1c[nH]c2ccccc12 ?
p-CIP stab down: 9.7; UPR XBP1 act: -6.9; CHOP UPR activ: -10.3; B2AR ag: 69.2*; Dynein transport: -5.32*; Dynein confirm: active; CHOP inh conf: 119.0*

Screening data deposited in PubChem by several laboratories.
